Results taken from article PMC3306222 (Biopolymers, 2011).
Where a SMILES comes first, the peptide text is derived from it. Bridges are numbered along the chain shown (N, C = ends). [ ]: non-standard residue; d: D form. S5 = C=CCCC[C@](C)(N)C(=O)O

Key:
[1] = Dynamic light scattering of free peptides; type: physicochemical; conditions: DLS, lower peptide concentration (100 µM)
In short: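 Free stapled peptide stocks, quantified by absorbance at 280 nm, were diluted into D₂O or H₂O to 100 µM or 1 mM and centrifuged at 6,000–8,000 g before loading. Light scattering was recorded as one hundred 5-s scans per sample at ambient temperature and corrected for solvent signal. Normalized intensity was plotted against radius, and the hydrodynamic radius and polydispersity index of major peaks were reported.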

[2] = type: physicochemical; conditions: fit of NMR chemical shift changes with concentration, D2O, 298 K, pH 7.0
[3] = molecular target: CA-CTD dimerization helix peptide CTD dimerization helix (Human immunodeficiency virus 1) (UniProt O93182); conditions: cited from earlier work

Row | effective radius of gyration of monomer [1] [nm] | Kd of self-association, isodesmic model of indefinite association [2] [µM] | Compound | Kd [3] [µM]
1 | 1 | 2500 ± 1400 | CC[C@H](C)[C@H](N)C(=O)N[C@H](C(=O)N[C@@H](Cc1ccccc1)C(=O)N[C@@]1(C)CCC/C=C\CCC[C@@](C)(C(=O)N[C@@H](Cc2ccc(O)cc2)C(=O)N[C@@H](Cc2ccc(O)cc2)C(=O)NCC(=O)N[C@@H](CCCCN)C(=O)N[C@@H](CCCCN)C(=O)N[C@@H](CCCCN)C(N)=O)NC(=O)[C@H](CC(C)C)NC(=O)[C@H](CC(C)C)NC(=O)[C@H](CC(=O)O)NC1=O)[C@@H](C)O [NYAD-13] (H-ITF[S5]DLL[S5]YYGKKK-NH2; staple (Z) 4-8; N-terminus and C-terminus assumed) | 
2 |  |  | CA-CTD dimerization helix peptide CTD dimerization helix (from UniProt O93182) | 17
